Laboratory results: ChEMBL document CHEMBL1828519, “Tricyclic thiazolopyrazole derivatives as metabotropic glutamate receptor 4 positive allosteric modulators” (J Med Chem, 2011)
Values after ≈ are worked out from the molar mass of the structure shown.

How the values were obtained:
[1] = biological target: T1, Metabotropic glutamate receptor 4 (Homo sapiens, UniProt Q14833); experiment: Positive allosteric modulation of human mGlu4 receptor expressed in BHK cells assessed as potentiation of glutamate-induced response after 1 hr by FLIPR assay relative to glutamate; format: cell-based
How it was run: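 BHK cells stably co-expressing human mGlu4 and murine G-protein […], grown in DMEM at 37 °C, 5% CO₂. Cells seeded 24 h before assay, then loaded with Calcium 3 no-wash dye in HBSS/HEPES pH 7.4 with 0.1% BSA and 2.5 mM probenecid for 1 h at 37 °C. FLIPR calcium read after stimulation with EC₂₀ glutamate plus compound. Emax is percent of maximal glutamate response. Mean of ≥2 independent duplicate experiments.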

[2] = Apparent permeability of the compound by PAMPA assay; format: ADME
How it was run: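 Passive permeability measured in a PAMPA assay.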

[3] = Kinetic solubility of the compound at pH 7.4 at room temperature; format: physicochemical; conditions: buffer, read-out: Kinetic_solubility
How it was run: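 Kinetic solubility measured from DMSO stock solutions at room temperature. Assay run at the pH named in each line.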

[4] = biological target: T1, Metabotropic glutamate receptor 4; experiment: Positive allosteric modulation of human mGlu4 receptor expressed in BHK cells assessed as potentiation of glutamate-induced calcium mobilization after 1 hr by FLIPR assay; format: functional, cell-based
How it was run: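 Stable BHK line co-expressing human mGlu4 and murine Gα15, plated on poly-D-lysine 24 h ahead. Cells loaded 1 h at 37 °C, 5% CO2 with Calcium 3 dye in HBSS/20 mM HEPES pH 7.4, 0.1% BSA, 2.5 mM probenecid. Test agent added with an EC20 glutamate challenge. Peak fluorescence change read by FLIPR and fitted to the Hill equation. At least two independent runs in duplicate, means reported.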

[5] = Intrinsic clearance in human microsomes; format: ADME, Microsome
How it was run: (§1)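 Intrinsic clearance measured in rat and human liver microsomes. Hepatic blood flow references given as 20 mL/min for rat and 1.5 L/min for human.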

[6] = Plasma protein binding in human; format: ADME, cell-free; conditions: read-out: PPB (converted)
[7] = Intrinsic clearance in rat microsomes; format: ADME, Microsome; how it was run: as §1
[8] = Plasma protein binding in rat; format: ADME, cell-free; conditions: read-out: PPB (converted)

T1 sequence (Q14833 whole entry): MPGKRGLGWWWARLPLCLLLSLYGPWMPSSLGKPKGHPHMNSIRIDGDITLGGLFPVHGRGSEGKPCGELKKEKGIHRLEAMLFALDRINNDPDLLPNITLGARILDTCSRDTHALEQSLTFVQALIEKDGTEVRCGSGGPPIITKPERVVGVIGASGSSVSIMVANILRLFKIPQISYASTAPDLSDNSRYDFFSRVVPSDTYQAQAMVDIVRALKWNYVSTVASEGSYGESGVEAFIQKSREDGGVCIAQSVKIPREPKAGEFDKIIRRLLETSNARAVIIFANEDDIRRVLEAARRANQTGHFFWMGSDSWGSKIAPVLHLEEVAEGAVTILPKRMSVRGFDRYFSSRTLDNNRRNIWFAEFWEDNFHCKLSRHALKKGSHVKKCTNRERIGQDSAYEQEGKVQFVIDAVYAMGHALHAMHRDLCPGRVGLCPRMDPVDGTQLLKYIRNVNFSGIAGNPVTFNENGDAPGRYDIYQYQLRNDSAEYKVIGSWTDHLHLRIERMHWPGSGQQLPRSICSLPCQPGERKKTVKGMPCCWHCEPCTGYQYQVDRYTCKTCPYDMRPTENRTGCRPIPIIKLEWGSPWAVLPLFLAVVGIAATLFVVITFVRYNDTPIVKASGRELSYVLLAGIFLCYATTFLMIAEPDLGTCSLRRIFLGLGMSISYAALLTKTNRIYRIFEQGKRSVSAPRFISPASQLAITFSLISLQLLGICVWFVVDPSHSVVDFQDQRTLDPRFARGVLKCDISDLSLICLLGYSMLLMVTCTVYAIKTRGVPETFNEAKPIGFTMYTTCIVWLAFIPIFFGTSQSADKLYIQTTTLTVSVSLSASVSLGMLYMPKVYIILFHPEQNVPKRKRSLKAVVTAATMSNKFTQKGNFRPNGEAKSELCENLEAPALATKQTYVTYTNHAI

| SMILES | Emax [1] [%] | Papp [2] [×10⁻⁶ cm/s] | solubility kinetic [3] [µM] | EC50 [4] [nM] | other results |
| --- | --- | --- | --- | --- | --- |
| CN(C)c1cccc(Nc2nc3c(s2)CCCc2n[nH]cc2-3)n1 | 150 |  |  |  |  |
| c1cc(Nc2nc3c(s2)CCCc2[nH]ncc2-3)nc(N2CCCC2)c1 |  | 0.1 | < 0.1 | > 10000 |  |
| c1cnc(Nc2nc3c(s2)CCc2[nH]ncc2-3)nc1 |  | 3.4 | 20 (≈ 5.41 µg/mL) | 65 | CL [5]: 4.4 L/min; fraction unbound [6]: 0.036; CL [7]: 42 mL/min; fraction unbound [8]: 0.105 |
| Cn1ccc(Nc2nc3c(s2)CCCc2n[nH]cc2-3)n1 | 130 |  |  |  |  |
| c1cc(Nc2nc3c(s2)CCc2n[nH]cc2-3)ccn1 | 10 |  |  |  |  |
| COc1cccc(Nc2nc3c(s2)CCCc2[nH]ncc2-3)n1 |  | 0.1 | 0.1 (≈ 0.0313 µg/mL) | 650 |  |
| Cc1cc(C)nc(Nc2nc3c(s2)CCc2[nH]ncc2-3)c1 |  | 1 | 0.1 (≈ 0.0297 µg/mL) | > 10000 |  |
| Fc1ccc(Nc2nc3c(s2)CCCc2[nH]ncc2-3)nc1 |  | 0.3 | < 0.1 | 750 |  |
| c1csc(Nc2nc3c(s2)CCCc2n[nH]cc2-3)n1 | 35 |  |  | > 10000 |  |
| Cc1ccnc(Nc2nc3c(s2)CCCc2n[nH]cc2-3)n1 | 210 |  |  |  |  |
| Cc1sc(Nc2ccccn2)nc1-c1cn[nH]c1 | 100 |  |  | 13 |  |
| Cc1[nH]ncc1-c1nc(Nc2ccccn2)sc1C | 19 |  |  | > 10000 |  |
| Cc1cccc(Nc2nc3c(s2)CCc2[nH]ncc2-3)n1 |  | 2 | 2.9 (≈ 0.822 µg/mL) | 910 | CL [5]: 48 L/min; CL [7]: 400 mL/min |
| Cc1ccc(N2C(=O)c3ccccc3NC2C(C)c2ccccc2)cc1 (stereo not given) | 129 |  |  |  |  |
| CN(C)c1cccc(Nc2nc3c(s2)CCCc2[nH]ncc2-3)n1 |  | < 0.1 | < 0.1 | 340 |  |
| c1cnc(Nc2nc3c(s2)CCCc2[nH]ncc2-3)cn1 |  | 3.8 | 78 (≈ 22.2 µg/mL) | > 10000 |  |
| Cc1cccc(Nc2nc3c(s2)CCCc2n[nH]cc2-3)n1 | 200 |  |  |  |  |
| Fc1ccc(Nc2nc3c(s2)CCCc2n[nH]cc2-3)nc1 | 170 |  |  |  |  |
| Cc1ccc(Nc2nc3c(s2)CCCc2[nH]ncc2-3)nc1 |  | 2.7 | < 0.1 | > 10000 |  |
| c1cncc(Nc2nc3c(s2)CCc2[nH]ncc2-3)c1 |  | 18.7 | 17 (≈ 4.58 µg/mL) | > 10000 |  |
| c1cnc(Nc2nc3c(s2)CCCc2n[nH]cc2-3)nc1 | 160 |  |  |  |  |
| c1cncc(Nc2nc3c(s2)CCc2n[nH]cc2-3)c1 | 11 |  |  |  |  |
| CCNc1cccc(Nc2nc3c(s2)CCCc2n[nH]cc2-3)n1 | 63 | 3.1 | 0.9 (≈ 0.294 µg/mL) | 600 |  |
| N#Cc1cccc(Nc2nc3c(s2)CCCc2[nH]ncc2-3)n1 |  | < 0.1 | < 0.1 | 4900 |  |

| SMILES | Emax [1] [%] | Papp [2] [×10⁻⁶ cm/s] | solubility kinetic [3] [µM] | EC50 [4] [nM] | other results |
| --- | --- | --- | --- | --- | --- |
| Cc1ccc(Nc2nc3c(s2)CCCc2n[nH]cc2-3)nn1 | 6.3 | 31 | 21 (≈ 6.27 µg/mL) | > 10000 |  |
| Cc1ccc(Nc2nc3c(s2)CCc2n[nH]cc2-3)nc1 | 12 | 1.9 | < 0.1 | > 10000 |  |
| Cc1cccnc1Nc1nc2c(s1)CCCc1[nH]ncc1-2 |  | 8 | 0.2 (≈ 0.0595 µg/mL) | 3400 |  |
| Cn1ccc(Nc2nc3c(s2)CCCc2[nH]ncc2-3)n1 |  | 19 | 160 (≈ 45.8 µg/mL) | 3000 |  |
| Cc1cc(C)nc(Nc2nc3c(s2)CCCc2n[nH]cc2-3)c1 | 4 |  |  |  |  |
| O=C(Nc1ccccc1)[C@]12C[C@H]1/C(=N\O)c1ccccc1O2 | 120 |  |  |  |  |
| Cc1nc2ccccc2nc1N/N=C/c1ccc(O)cc1 | 144 |  |  |  |  |
| c1cncc(Nc2nc3c(s2)CCCc2[nH]ncc2-3)c1 |  | 35 | 3.8 (≈ 1.08 µg/mL) | > 10000 |  |
| Cc1cc(C)nc(Nc2nc3c(s2)CCCc2[nH]ncc2-3)c1 |  | 1.2 | 0.4 (≈ 0.125 µg/mL) | > 10000 |  |
| OCc1cccc(Nc2nc3c(s2)CCCc2n[nH]cc2-3)n1 | 76 | 38.8 | 30 (≈ 9.4 µg/mL) | 2700 |  |
| c1ccc(Nc2nc3c(s2)CCc2n[nH]cc2-3)nc1 | 150 |  |  |  |  |
| c1cncc(Nc2nc3c(s2)CCCc2n[nH]cc2-3)c1 | 26 |  |  |  |  |
| Cc1cc(C)nc(Nc2nc3c(s2)CCc2n[nH]cc2-3)c1 | 11 |  |  |  |  |
| c1cc(Nc2nc3c(s2)CCCc2[nH]ncc2-3)[nH]n1 |  | 25 | 190 (≈ 51.7 µg/mL) | 3200 |  |
| CCOc1cccc(Nc2nc3c(s2)CCCc2n[nH]cc2-3)n1 | 78 | < 0.1 | < 0.1 | 290 |  |
| COc1cccc(Nc2nc3c(s2)CCCc2n[nH]cc2-3)n1 | 100 |  |  |  |  |
| Cc1ccnc(Nc2nc3c(s2)CCc2n[nH]cc2-3)c1 | 11 | 12.4 | 9 (≈ 2.55 µg/mL) | > 10000 |  |
| c1cc(Nc2nc3c(s2)CCc2[nH]ncc2-3)ccn1 |  | 2.5 | 180 (≈ 48.5 µg/mL) | > 10000 |  |
| Cc1cccc(Nc2nc3c(s2)CCc2n[nH]cc2-3)n1 | 120 |  |  |  |  |
| c1cc(Nc2nc3c(s2)CCCc2n[nH]cc2-3)nc(N2CCCC2)c1 | 14 |  |  |  |  |
| Cc1cc(Nc2nc3c(s2)CCCc2n[nH]cc2-3)n[nH]1 | 39 |  |  |  |  |
| Cc1cc(Nc2nc3c(s2)CCCc2[nH]ncc2-3)[nH]n1 |  | 15 | 10 (≈ 2.86 µg/mL) | 2400 |  |
| c1ccc(Nc2nc3c(s2)CCc2[nH]ncc2-3)cc1 |  | < 0.1 | < 0.1 | 2200 |  |
| COc1ccnc(Nc2nc3c(s2)CCCc2[nH]ncc2-3)n1 |  | 0.3 | 0.6 (≈ 0.189 µg/mL) | 100 |  |

| SMILES | Emax [1] [%] | Papp [2] [×10⁻⁶ cm/s] | solubility kinetic [3] [µM] | EC50 [4] [nM] | other results |
| --- | --- | --- | --- | --- | --- |
| c1cc(Nc2nc3c(s2)CCCc2n[nH]cc2-3)ncn1 | 150 | 41 | 1.8 (≈ 0.512 µg/mL) | 1300 |  |
| Cc1ccc(Nc2nc3c(s2)CCCc2n[nH]cc2-3)nc1 | 28 |  |  |  |  |
| c1cc(Nc2nc3c(s2)CCCc2n[nH]cc2-3)n[nH]1 | 140 |  |  |  |  |
| Cc1n[nH]cc1-c1csc(Nc2ccccn2)n1 | 79 |  |  | 56 |  |
| O=C(Nc1cc(Cl)cc(Cl)c1)[C@H]1CCCC[C@H]1C(=O)O | 120 |  |  | 750 |  |
| Cc1cc(C)cc(-n2ncc3c(N4CCCC(C)C4)ncnc32)c1 (stereo not given) | 100 |  |  | 4600 |  |
| Cc1ccnc(Nc2nc3c(s2)CCCc2[nH]ncc2-3)n1 |  | 0.5 | 0.6 (≈ 0.179 µg/mL) | 51 |  |
| c1ccc(Nc2nc3c(s2)CCCc2n[nH]cc2-3)nc1 | 120 |  |  |  |  |
| Cc1cccc(Nc2nc3c(s2)CCCc2[nH]ncc2-3)n1 |  | 4.9 | 110 (≈ 32.7 µg/mL) | 140 |  |
| c1[nH]nc2c1-c1nc(NC3CCCCC3)sc1CCC2 | 150 | 2.8 | < 0.1 | 1300 |  |
| Fc1cccc(Nc2nc3c(s2)CCCc2n[nH]cc2-3)n1 | 170 |  |  |  |  |
| c1cnc(Nc2nc3c(s2)CCc2n[nH]cc2-3)nc1 | 180 |  |  |  |  |
| c1cnc(Nc2nc3c(s2)CCCc2n[nH]cc2-3)cn1 | 18 |  |  |  |  |
| COCCOc1cccc(Nc2nc3c(s2)CCCc2n[nH]cc2-3)n1 | 90 | 0.1 | 0.1 (≈ 0.0357 µg/mL) | 390 |  |
| c1ccc(Nc2nc3c(s2)CCc2n[nH]cc2-3)cc1 | 160 |  |  |  |  |
| Clc1cccc(Nc2nc3c(s2)CCCc2[nH]ncc2-3)n1 |  | 15.4 | 38 (≈ 12.1 µg/mL) | 1100 |  |
| Cc1cccnc1Nc1nc2c(s1)CCCc1n[nH]cc1-2 | 84 |  |  |  |  |
| Fc1cccc(Nc2nc3c(s2)CCCc2[nH]ncc2-3)n1 |  | 0.1 | 0.2 (≈ 0.0603 µg/mL) | 105 |  |
| COc1ccnc(Nc2nc3c(s2)CCCc2n[nH]cc2-3)n1 | 230 |  |  |  |  |
| N#Cc1cccc(Nc2nc3c(s2)CCCc2n[nH]cc2-3)n1 | 50 |  |  |  |  |
| COC(=O)c1cccc(Nc2nc3c(s2)CCCc2n[nH]cc2-3)n1 | 5 | 0.1 | 1.9 (≈ 0.649 µg/mL) | > 10000 |  |
| Clc1cccc(Nc2nc3c(s2)CCCc2n[nH]cc2-3)n1 | 220 |  |  |  |  |
